Experimental data published in ChEMBL document CHEMBL4152275, “Discovery of novel small molecule TLR4 inhibitors as potent anti-inflammatory agents” (Eur J Med Chem, 2018).

Key:
[1] = target: T1, Toll-like receptor 4 (Homo sapiens, UniProt O00206); assay: Antagonist activity at human TLR4 expressed in HEK blue cells coexpressing MD-2/CD14 assessed as inhibition of LPS-induced NF-kappaB activation-mediated SEAP production after 24 hrs; format: cell-based
How it was run: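 HEK293 cells stably carrying human TLR4, MD-2, CD14 and an NF-κB-inducible SEAP reporter were seeded at 4×10^4/well, grown 24 h, then switched to unsupplemented DMEM. Cells were treated with 20 ng/mL LPS plus compound (1.56–100 µM; from 10 mM DMSO stocks) for 24 h. Supernatant SEAP was read with QUANTI-Blue at OD620 after 15–30 min at 37°C. Two independent experiments in triplicate.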

[2] = target: T2, Toll-like receptor 4 (Mus musculus) (UniProt Q9QUK6); assay: Antagonist activity at TLR4 in mouse RAW264.7 cells assessed as inhibition of LPS-induced NO production after 24 hrs by Griess assay; format: cell-based
T2 sequence (whole entry): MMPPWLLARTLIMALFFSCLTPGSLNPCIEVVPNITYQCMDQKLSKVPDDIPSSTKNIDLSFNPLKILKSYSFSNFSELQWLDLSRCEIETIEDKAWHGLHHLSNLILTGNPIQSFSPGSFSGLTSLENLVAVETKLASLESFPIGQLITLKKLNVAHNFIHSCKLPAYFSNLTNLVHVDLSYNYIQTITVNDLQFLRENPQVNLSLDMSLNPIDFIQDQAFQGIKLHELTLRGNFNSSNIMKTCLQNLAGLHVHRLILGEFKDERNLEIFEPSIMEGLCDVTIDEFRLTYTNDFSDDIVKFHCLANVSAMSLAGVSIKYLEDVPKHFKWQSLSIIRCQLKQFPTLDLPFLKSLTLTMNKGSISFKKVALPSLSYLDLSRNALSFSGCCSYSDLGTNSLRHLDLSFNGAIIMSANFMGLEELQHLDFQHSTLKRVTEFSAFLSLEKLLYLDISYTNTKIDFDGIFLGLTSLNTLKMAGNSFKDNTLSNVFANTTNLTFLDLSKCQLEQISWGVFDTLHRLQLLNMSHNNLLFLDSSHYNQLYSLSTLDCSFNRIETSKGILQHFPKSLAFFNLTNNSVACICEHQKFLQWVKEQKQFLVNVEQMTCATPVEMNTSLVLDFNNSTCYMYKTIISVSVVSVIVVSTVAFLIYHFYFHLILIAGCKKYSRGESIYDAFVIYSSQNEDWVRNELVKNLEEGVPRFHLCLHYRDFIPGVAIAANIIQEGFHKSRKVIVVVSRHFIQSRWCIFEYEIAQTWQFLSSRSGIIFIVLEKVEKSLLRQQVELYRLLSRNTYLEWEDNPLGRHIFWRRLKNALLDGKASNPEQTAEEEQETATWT
How it was run: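 RAW264.7 or BV-2 cells were seeded at 50,000/well in DMEM + 10% FBS with penicillin/streptomycin and pre-incubated 24 h at 37°C, 5% CO2. Medium was replaced with unsupplemented DMEM. Cells were treated with 40 ng/mL LPS plus graded compound for 24 h. Supernatant nitrite was read by Griess reaction (sulfanilic acid/phosphoric acid, then naphthylethylenediamine, 10 min each) against a nitrite standard.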

[3] = target: T1, Toll-like receptor 4; assay: Antagonist activity at TLR4 in human PBMC assessed as inhibition of LPS-induced TNFalpha production at 20 uM after 24 hrs by ELISA relative to control; format: cell-based
How it was run: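 Human PBMC at 1×10^6 cells/well in RPMI 1640 were given compound with or without 10 ng/mL LPS for 24 h at 37°C, 5% CO2. Supernatants were frozen at −80°C, then TNF-α was quantified by sandwich ELISA against a recombinant human standard. Each sample was run in triplicate; three independent experiments, mean ± SD.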

[4] = Cytotoxicity against human HEK-Blue cells assessed as decrease in cell viability up to 100 uM after 24 hrs by CCK-8 assay; format: cell-based
How it was run: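 HEK-Blue hTLR4 cells were incubated with 40 ng/mL LPS and compound (0–100 µM) for 24 h. Viability was measured by CCK-8 absorbance at 450 nm.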

[5] = target: T1, Toll-like receptor 4; assay: Antagonist activity at human TLR4 expressed in HEK blue cell lysates assessed as inhibition of LPS-induced TLR4 protein expression after 24 hrs by Western blot method
How it was run: (§1)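 HEK-Blue hTLR4 cells at 1×10^6/well were grown 24 h in DMEM + 10% FBS, then switched to unsupplemented DMEM. Cells were treated with 40 ng/mL LPS and compound (0–20 µM) for 24 h, then lysed on ice. Protein was measured by BCA, run on 10% SDS-PAGE and blotted to PVDF. Blots were probed with anti-TLR4 (overnight, 4°C) with ECL detection; GAPDH served as loading control.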

[6] = target: T1, Toll-like receptor 4; assay: Antagonist activity at human TLR4 expressed in HEK blue cell lysates assessed as inhibition of LPS-induced TLR4 protein expression at 10 uM after 24 hrs by Western blot method relative to control; how it was run: as §1
[7] = target: Toll-like receptor 4 (Mus musculus) (UniProt Q9QUK6); assay: Antagonist activity at TLR4 in mouse BV2 cells assessed as inhibition of LPS-induced NO production after 24 hrs by Griess assay
[8] = test system: HCN2 channel; assay: Inhibition of HCN2 (unknown origin) expressed in COS7 cells assessed as change in half activation potential at 10 uM at -40 mV holding potential by pach clamp electrophysiology assay; settings: Homo sapiens
[9] = test system: HCN4 channel; assay: Inhibition of HCN4 (unknown origin) expressed in COS7 cells assessed as change in half activation potential at 10 uM at -40 mV holding potential by pach clamp electrophysiology assay; settings: Homo sapiens
[10] = test system: HCN2 channel; assay: Inhibition of HCN2 (unknown origin) expressed in COS7 cells assessed as amplitude of inward current (I/I0 ratio) at 10 uM at -40 mV holding potential by pach clamp electrophysiology assay; settings: Homo sapiens
[11] = test system: HCN4 channel; assay: Inhibition of HCN4 (unknown origin) expressed in COS7 cells assessed as amplitude of inward current (I/I0 ratio) at 10 uM at -40 mV holding potential by pach clamp electrophysiology assay; settings: Homo sapiens
[12] = test system: HCN2 channel; assay: Inhibition of HCN2 (unknown origin) expressed in COS7 cells assessed as Tdeact time at 10 uM at -40 mV holding potential measured at +50 mV by pach clamp electrophysiology assay (reference value: 66 +/- 4.2 milliseconds); settings: Homo sapiens
[13] = test system: HCN2 channel; assay: Inhibition of HCN2 (unknown origin) expressed in COS7 cells assessed as Tact time at 10 uM at -40 mV holding potential measured at -120 mV by pach clamp electrophysiology assay (reference value: 242.9 +/- 24 milliseconds); settings: Homo sapiens
[14] = test system: HCN4 channel; assay: Inhibition of HCN4 (unknown origin) expressed in COS7 cells assessed as Tdeact time at 10 uM at -40 mV holding potential measured at +50 mV by pach clamp electrophysiology assay (reference value: 92.9 +/- 9.5 milliseconds); settings: Homo sapiens
[15] = test system: HCN4 channel; assay: Inhibition of HCN4 (unknown origin) expressed in COS7 cells assessed as Tact time at 10 uM at -40 mV holding potential measured at -120 mV by pach clamp electrophysiology assay (reference value: 780.9 +/- 59.2 milliseconds); settings: Homo sapiens

T1 sequence (O00206 whole entry): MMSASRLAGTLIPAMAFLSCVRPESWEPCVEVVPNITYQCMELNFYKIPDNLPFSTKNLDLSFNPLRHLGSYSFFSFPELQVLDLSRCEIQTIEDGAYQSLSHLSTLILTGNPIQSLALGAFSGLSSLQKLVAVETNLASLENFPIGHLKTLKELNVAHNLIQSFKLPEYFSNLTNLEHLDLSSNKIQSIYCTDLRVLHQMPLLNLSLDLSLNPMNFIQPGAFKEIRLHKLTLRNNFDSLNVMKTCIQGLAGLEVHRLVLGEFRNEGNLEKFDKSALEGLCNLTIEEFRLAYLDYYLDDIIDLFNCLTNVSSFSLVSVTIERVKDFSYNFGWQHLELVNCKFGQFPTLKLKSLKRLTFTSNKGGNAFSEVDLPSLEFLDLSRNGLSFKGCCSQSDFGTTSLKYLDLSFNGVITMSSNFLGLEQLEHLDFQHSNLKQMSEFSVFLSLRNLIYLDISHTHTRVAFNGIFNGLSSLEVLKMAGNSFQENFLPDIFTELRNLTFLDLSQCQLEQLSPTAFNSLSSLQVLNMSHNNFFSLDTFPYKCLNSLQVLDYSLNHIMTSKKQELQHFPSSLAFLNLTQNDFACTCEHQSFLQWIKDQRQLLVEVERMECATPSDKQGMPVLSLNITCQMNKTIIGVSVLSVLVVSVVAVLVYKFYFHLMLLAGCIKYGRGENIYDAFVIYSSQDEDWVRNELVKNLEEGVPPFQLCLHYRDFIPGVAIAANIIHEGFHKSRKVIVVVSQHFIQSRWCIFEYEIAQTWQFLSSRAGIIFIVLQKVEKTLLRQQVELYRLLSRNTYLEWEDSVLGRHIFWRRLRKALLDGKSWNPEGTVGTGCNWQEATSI

## Cc1ccc(OCCC(O)CN(C)Cc2c(C)nn(Cc3ccccc3Cl)c2C)cc1 (stereo not given)
[1]; read-out: IC50
  IC50: 51.5 µM

## COc1ccccc1OCCNCC(O)CCOc1cccc2[nH]c3ccccc3c12 (stereo not given)
[1]; read-out: IC50
  IC50: 32.5 µM

## CCOc1ccc(OCCC(O)CN(C)Cc2c(C)nn(Cc3ccccc3C)c2C)cc1 (stereo not given)
[1]; read-out: IC50
  IC50: 54.6 µM

## CCCc1ccc(OCCC(O)CN(C)Cc2c(C)nn(Cc3ccccc3Cl)c2C)cc1 (stereo not given)
[1]; read-out: IC50
  IC50: 24.7 µM

## Cc1nn(Cc2ccccc2Cl)c(C)c1CN(C)CC(O)COc1cccc2[nH]c3ccccc3c12 (stereo not given)
[1]; read-out: IC50
  IC50: 12.4 µM
[2]
  inhibition: Dose-dependent effect
[3]
  inhibition: 80%
[4]
  Activity: Non-Toxic
[5]
  inhibition: Dose-dependent effect
[6]
  inhibition: > 90%
[7]
  inhibition: Dose-dependent effect
[8]
  V1/2: -21.4 mV
[9]
  V1/2: -28.8 mV
[10]
  Ratio: 0.7
[11]
  Ratio: 0.5
[12]
  TIME: 1.47e-05 h
[13]
  TIME: 0.000248 h
[14]
  TIME: 2.22e-05 h
[15]
  TIME: 0.000597 h

## CCOc1ccc(OCCC(O)CN(C)Cc2c(C)nn(Cc3ccc(Cl)cc3)c2C)cc1 (stereo not given)
[1]; read-out: IC50
  IC50: 25.9 µM

## Cc1nn(Cc2ccc(Cl)cc2)c(C)c1CN(C)CC(O)COc1cccc2[nH]c3ccccc3c12 (stereo not given)
[1]; read-out: IC50
  IC50: 13.6 µM

## CCOc1ccc(OCC(O)CN(C)Cc2c(C)nn(Cc3ccccc3Cl)c2C)cc1 (stereo not given)
[1]; read-out: IC50
  IC50: 34.2 µM
[10]
  Ratio: 0.73
[11]
  Ratio: 0.75

## OC(CNc1ccc(F)cc1)COc1cccc2[nH]c3ccccc3c12 (stereo not given)
[1]
  IC50: Not Active
[10]
  Ratio: 1
[11]
  Ratio: 0.82

## OC(CNc1ccc2c(c1)-c1ccccc1C2)COc1cccc2[nH]c3ccccc3c12 (stereo not given)
[1]; read-out: IC50
  IC50: 12.4 µM

## CCOc1ccc(OCCC(O)CN(C)Cc2c(C)nn(Cc3ccccc3F)c2C)cc1 (stereo not given)
[1]
  IC50: Not Active

## Cc1nn(Cc2ccccc2F)c(C)c1CN(C)CC(O)COc1cccc2[nH]c3ccccc3c12 (stereo not given)
[1]; read-out: IC50
  IC50: 34.6 µM

## Cc1nn(Cc2ccccc2)c(C)c1CN(C)CC(O)COc1cccc2[nH]c3ccccc3c12 (stereo not given)
[1]; read-out: IC50
  IC50: 31.5 µM

## OC(CNc1ccc2ccccc2c1)COc1cccc2[nH]c3ccccc3c12 (stereo not given)
[1]; read-out: IC50
  IC50: 28.5 µM

## Cc1nn(Cc2ccccc2Cl)c(C)c1CN(C)CC(O)CCOc1ccc(F)cc1 (stereo not given)
[1]; read-out: IC50
  IC50: 55.4 µM

## O=C(c1ccccc1)c1cc(Cl)ccc1NCC(O)COc1cccc2[nH]c3ccccc3c12 (stereo not given)
[1]; read-out: IC50
  IC50: 21.1 µM

## CCc1ccc(OCCC(O)CN(C)Cc2c(C)nn(Cc3ccccc3Cl)c2C)cc1 (stereo not given)
[1]; read-out: IC50
  IC50: 26 µM

## COc1ccccc1OCCNCC(O)COc1cccc2[nH]c3ccccc3c12 (stereo not given) [CARVEDILOL]
[1]; read-out: IC50
  IC50: 33.2 µM

## CCOc1ccc(OCCC(O)CN(C)Cc2c(C)nn(Cc3ccccc3Cl)c2C)cc1 (stereo not given)
[1]
  IC50: Not Active

## OC(CNc1ccc(-c2ccccc2)cc1)COc1cccc2[nH]c3ccccc3c12 (stereo not given)
[1]; read-out: IC50
  IC50: 21.7 µM

## O=C1c2ccccc2C(=O)c2cc(NCC(O)COc3cccc4[nH]c5ccccc5c34)ccc21 (stereo not given)
[1]
  IC50: Not Active

## CCOc1ccc(OCCC(O)CNCCOc2ccccc2OC)cc1 (stereo not given)
[1]
  IC50: Not Active

## Cc1nn(Cc2ccccc2Cl)c(C)c1CN(C)CC(O)CCOc1cccc2[nH]c3ccccc3c12 (stereo not given)
[1]; read-out: IC50
  IC50: 15.1 µM

## Cc1nn(Cc2ccccc2Cl)cc1CN(C)CC(O)COc1cccc2[nH]c3ccccc3c12 (stereo not given)
[1]
  IC50: Not Active

## Cc1nn(Cc2ccccc2Cl)c(C)c1CN(C)CC(O)CCOc1ccc(C(C)(C)C)cc1 (stereo not given)
[1]; read-out: IC50
  IC50: 16.7 µM

## CCOc1ccc(OCC(O)CNCCOc2ccccc2OC)cc1 (stereo not given)
[1]
  IC50: Not Active

## C/N=C/c1cn(CC(O)COc2cccc3[nH]c4ccccc4c23)cn1 (stereo not given)
[1]
  IC50: Not Active
